In ChEMBL document CHEMBL1127345, “Synthesis, binding properties, and 18F labeling of fluorocarazolol, a high-affinity beta-adrenergic receptor antagonist” (J Med Chem, 1994):

Experiments:
[1] = system: Mus musculus; test: The in vivo tissue distribution of mouse bone with Propranolol administration after 40 min, value was fractional dose per fractional body weight of the organ; type: ADME, organism-based, Bone element
Outline: (§1)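 Male CF-1 mice (25–30 g), anesthetised with 2 mg sodium pentobarbital ip 30 min before tracer. Where blocked, propranolol iv via tail vein (0.1 mL of […]; […]) about 30 min before tracer. Tracer given by tail vein, 0.1 mL at 1–2 mCi/mL. Mice killed by cervical dislocation at set times, organs weighed and counted. %ID/g × body weight/100 gives unitless uptake. Heart, brain, blood, lung, kidney, liver and bone n=5; average ± SD.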

[2] = system: Mus musculus; test: The in vivo tissue distribution of mouse bone with Propranolol preadministration in 20 min, value was fractional dose per fractional body weight of the organ; type: ADME, organism-based, Bone element; outline: as §1
[3] = system: Mus musculus; test: The in vivo tissue distribution of mouse brain with Propranolol administration after 40 min, value was fractional dose per fractional body weight of the organ; type: ADME, organism-based; outline: as §1
[4] = system: Mus musculus; test: The in vivo tissue distribution of mouse kidney without Propranolol preadministration in 60 min, value was fractional dose per fractional body weight of the organ; details: 1 h
[5] = system: Mus musculus; test: The in vivo tissue distribution of mouse blood without Propranolol preadministration in 90 min, value was fractional dose per fractional body weight of the organ; details: 1.5 h
[6] = system: Mus musculus; test: The in vivo tissue distribution of mouse lung without Propranolol preadministration in 20 min, value was fractional dose per fractional body weight of the organ
[7] = system: Mus musculus; test: The in vivo tissue distribution of mouse brain with Propranolol administration after 120 min, value was fractional dose per fractional body weight of the organ; type: ADME, organism-based; details: 2 h
Outline: (§2)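 Male CF-1 mice (25–30 g), given 2 mg sodium pentobarbital ip 30 min before tracer. Blocked groups received propranolol iv by tail vein, 0.1 mL of 1 mg/mL. About 30 min later, 0.1 mL of [18F]tracer (1–2 mCi/mL) was injected by tail vein. Mice were killed by cervical dislocation at set times, and organs were weighed and counted. Uptake is %ID/g × body weight/100, average ± SD; n=5 for heart, brain, blood, lung, kidney, liver and bone.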

[8] = system: Mus musculus; test: The in vivo tissue distribution of mouse bone with Propranolol preadministration in 60 min, value was fractional dose per fractional body weight of the organ; type: ADME, organism-based, Bone element; details: 1 h; outline: as §1
[9] = system: Mus musculus; test: The in vivo tissue distribution of mouse lung without Propranolol preadministration in 60 min, value was fractional dose per fractional body weight of the organ; details: 1 h
[10] = system: Mus musculus; test: The in vivo tissue distribution of mouse lung without Propranolol preadministration in 180 min, value was fractional dose per fractional body weight of the organ; details: 3 h
[11] = system: Mus musculus; test: The in vivo tissue distribution of mouse blood with Propranolol administration after 20 min, value was fractional dose per fractional body weight of the organ; type: ADME, organism-based; outline: as §1
[12] = system: Mus musculus; test: The in vivo tissue distribution of mouse lung with Propranolol administration after 40 min, value was fractional dose per fractional body weight of the organ; type: ADME, organism-based
Outline: (§3)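 Male CF-1 mice (25–30 g) anaesthetised with 2 mg sodium pentobarbital ip; blocked group given 0.1 mL of […] propranolol iv via tail vein (200 μg, 6.6 mg/kg), tracer 30 min later. 0.1 mL of 1–2 mCi/mL [18F]-labelled enantiomer iv via tail vein; killed by cervical dislocation, organs weighed and counted against weighed standards. %ID/g × body weight/100 gives unitless uptake; five mice per point (heart, blood, lung, kidney, liver, bone); mean ± SD.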

[13] = system: Mus musculus; test: The in vivo tissue distribution of mouse liver with Propranolol preadministration in 120 min, value was fractional dose per fractional body weight of the organ; type: ADME, organism-based; details: 2 h; outline: as §1
[14] = system: Mus musculus; test: The in vivo tissue distribution of mouse kidney without Propranolol preadministration in 120 min, value was fractional dose per fractional body weight of the organ; details: 2 h
[15] = system: Mus musculus; test: The in vivo tissue distribution of mouse brain without Propranolol preadministration in 10 min, value was fractional dose per fractional body weight of the organ
[16] = system: Mus musculus; test: The in vivo tissue distribution of mouse liver without Propranolol preadministration in 10 min, value was fractional dose per fractional body weight of the organ
[17] = system: Mus musculus; test: The in vivo tissue distribution of mouse blood with Propranolol administration after 120 min, value was fractional dose per fractional body weight of the organ; type: ADME, organism-based; details: 2 h; outline: as §2
[18] = system: Mus musculus; test: The in vivo tissue distribution of mouse kidney without Propranolol preadministration in 10 min, value was fractional dose per fractional body weight of the organ
[19] = system: Mus musculus; test: The in vivo tissue distribution of mouse liver with Propranolol administration after 120 min, value was fractional dose per fractional body weight of the organ; type: ADME, organism-based; details: 2 h; outline: as §1
[20] = system: Mus musculus; test: The in vivo tissue distribution of mouse brain without Propranolol preadministration in 20 min, value was fractional dose per fractional body weight of the organ
[21] = system: Mus musculus; test: The in vivo tissue distribution of mouse blood with Propranolol administration after 90 min, value was fractional dose per fractional body weight of the organ; type: ADME, organism-based; details: 1.5 h; outline: as §3
[22] = system: Mus musculus; test: The in vivo tissue distribution of mouse brain without Propranolol preadministration in 180 min, value was fractional dose per fractional body weight of the organ; details: 3 h
[23] = system: Mus musculus; test: The in vivo tissue distribution of mouse bone with Propranolol administration after 180 min, value was fractional dose per fractional body weight of the organ; type: ADME, organism-based, Bone element; details: 3 h; outline: as §2
[24] = system: Mus musculus; test: The in vivo tissue distribution of mouse bone without Propranolol preadministration in 180 min, value was fractional dose per fractional body weight of the organ; details: 3 h
[25] = system: Mus musculus; test: The in vivo tissue distribution of mouse lung without Propranolol preadministration in 120 min, value was fractional dose per fractional body weight of the organ; details: 2 h
[26] = system: Mus musculus; test: The in vivo tissue distribution of mouse heart without Propranolol preadministration in 60 min, value was fractional dose per fractional body weight of the organ; details: 1 h
[27] = system: Mus musculus; test: The in vivo tissue distribution of mouse bone with Propranolol preadministration in 40 min, value was fractional dose per fractional body weight of the organ; type: ADME, organism-based, Bone element; outline: as §1
[28] = system: Mus musculus; test: The in vivo tissue distribution of mouse lung without Propranolol preadministration in 40 min, value was fractional dose per fractional body weight of the organ
[29] = system: Mus musculus; test: The in vivo tissue distribution of mouse bone with Propranolol preadministration in 90 min, value was fractional dose per fractional body weight of the organ; type: ADME, organism-based, Bone element; details: 1.5 h; outline: as §3
[30] = system: Mus musculus; test: The in vivo tissue distribution of mouse lung with Propranolol administration after 60 min, value was fractional dose per fractional body weight of the organ; type: ADME, organism-based; details: 1 h; outline: as §1
[31] = system: Mus musculus; test: The in vivo tissue distribution of mouse kidney with Propranolol administration after 90 min, value was fractional dose per fractional body weight of the organ; type: ADME, organism-based; details: 1.5 h; outline: as §1
[32] = system: Mus musculus; test: The in vivo tissue distribution of mouse liver with Propranolol administration after 10 min, value was fractional dose per fractional body weight of the organ; type: ADME, organism-based; outline: as §2

Row | Compound | Dose/organ [1] | Dose/organ [2] | Dose/organ [3] | Dose/organ [4] | Dose/organ [5] | Dose/organ [6] | Dose/organ [7] | Dose/organ [8] | Dose/organ [9] | Dose/organ [10] | Dose/organ [11] | Dose/organ [12] | Dose/organ [13] | Dose/organ [14] | Dose/organ [15] | Dose/organ [16] | Dose/organ [17] | Dose/organ [18] | Dose/organ [19] | Dose/organ [20] | also measured
1 | CC(C[18F])NC[C@@H](O)COc1cccc2[nH]c3ccccc3c12 (some centres undefined) | 0.83 | 0.93 | 0.9 | 2.63 | 0.43 | 5.1 | 0.12 | 1.08 | 2.39 | 0.84 | 0.57 | 2 | 0.94 | 1 | 0.82 | 3.08 | 0.3 | 4.6 | 0.94 | 0.66 | Dose/organ [21]: 0.47; Dose/organ [22]: 0.08; Dose/organ [23]: 2.98; Dose/organ [24]: 1.25; Dose/organ [25]: 1.29; Dose/organ [26]: 0.56; Dose/organ [27]: 0.95; Dose/organ [28]: 3.29; Dose/organ [29]: 1; Dose/organ [30]: 1.23; Dose/organ [31]: 1.57; Dose/organ [32]: 3.14
2 | CC(C[18F])NC[C@H](O)COc1cccc2[nH]c3ccccc3c12 (some centres undefined) | 0.64 | 0.65 | 0.64 | 1.39 | 0.66 | 7.46 | 0.11 | 0.72 | 5.34 | 4.8 | 0.43 | 1.98 | 0.96 | 0.83 | 1.18 | 3.55 | 0.13 | 4.18 | 0.66 | 0.95 | Dose/organ [21]: 0.34; Dose/organ [22]: 0.67; Dose/organ [23]: 2.72; Dose/organ [24]: 1.9; Dose/organ [25]: 4.82; Dose/organ [26]: 0.61; Dose/organ [27]: 0.71; Dose/organ [28]: 6.16; Dose/organ [29]: 1.13; Dose/organ [30]: 1.1; Dose/organ [31]: 0.92; Dose/organ [32]: 2.89
